Results reported in ChEMBL document CHEMBL4610039, “Design, synthesis and apoptosis-related antiproliferative activities of chelidonine derivatives” (Bioorg Med Chem Lett, 2020).
Calls of active or inactive are those of the source. The rule behind the calls is not given here.

Columns and labels:
HepG2 = test: Antiproliferative activity against human HepG2 cells assessed as reduction in cell growth after 72 hrs by MTT assay; type: functional, cell-based; settings: HepG2, 72 h
Outline: (§1)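 Human HepG2, MCF-7, HCT-116 and K562 tumour cells plus normal L-02 hepatocytes and PBMCs were exposed to compounds for 72 h and growth was read by MTT. 5-Fu served as positive control. IC50 is the concentration inhibiting 50% of cell growth, given as mean ± standard deviation of three independent experiments.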

K562 [1] = test: Antiproliferative activity against human K562 cells assessed as reduction in cell growth after 72 hrs by MTT assay; type: functional, cell-based; settings: K562, 72 h; outline: as §1
K562 [2] = test: Induction of cell cycle arrest in human K562 cells assessed as accumulation at G2/M phase at 0.55 uM after 72 hrs by propidium iodide staining based flow cytometry (reference value: 8.19%); type: functional
Outline: (§2)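 For cell cycle, K562 cells were treated 72 h at 0, 0.55, 1.10 or 2.20 μM, with a solvent control. Cells were stained with PI and G1, S and G2/M fractions determined by flow cytometry.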

K562 [3] = test: Induction of cell cycle arrest in human K562 cells assessed as accumulation at G1 phase at 1.10 uM after 72 hrs by propidium iodide staining based flow cytometry (reference value: 56.13%); type: functional; outline: as §2
K562 [4] = test: Induction of apoptosis in human K562 cells assessed as necrotic cells at 0.55 uM after 48 hrs by annexin V-FITC/propidium iodide staining based flow cytometry (reference value: 0.78%); type: functional
K562 [5] = test: Induction of apoptosis in human K562 cells assessed as viable cells at 2.20 uM after 48 hrs by annexin V-FITC/propidium iodide staining based flow cytometry (reference value: 96.26%); type: functional; settings: K562, 48 h, read-out: Activity
K562 [6] = test: Induction of apoptosis in human K562 cells assessed as necrotic cells at 2.20 uM after 48 hrs by annexin V-FITC/propidium iodide staining based flow cytometry (reference value: 0.78%); type: functional
K562 [7] = test: Induction of mitochondrial membrane potential loss in human K562 cells assessed as cell population with intact mitochondrial membrane potential at 0.55 uM after 48 hrs by JC1 staining-based flow cytometry analysis (reference value: 92.94%); type: functional
K562 [8] = test: Induction of mitochondrial membrane potential loss in human K562 cells assessed as cell population with intact mitochondrial membrane potential at 1.10 uM after 48 hrs by JC1 staining-based flow cytometry analysis (reference value: 92.94%); type: functional
K562 [9] = test: Induction of mitochondrial membrane potential loss in human K562 cells after 48 hrs by JC1 staining-based flow cytometry analysis; type: functional, cell-based
K562 [10] = test: Induction of apoptosis in human K562 cells assessed as reduction in bcl-xl protein expression after 24 hrs by chemiluminescence based protein array analysis; type: functional, cell-based
Outline: (§3)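 K562 cells were treated for 24 h, then proteins were extracted and run on a human apoptosis protein array. Chemiluminescent signals were detected with a digital imaging system.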

K562 [11] = test: Induction of apoptosis in human K562 cells assessed as reduction in claspin level after 24 hrs by chemiluminescence based protein array analysis; type: functional, cell-based; outline: as §3
K562 [12] = test: Induction of apoptosis in human K562 cells assessed as reduction in clusterin protein expression after 24 hrs by chemiluminescence based protein array analysis; type: functional, cell-based; outline: as §3

Compound: CN1Cc2c(ccc3c2OCO3)[C@H]2[C@@H](OC(=O)CCCC(=O)OCC#CCOc3no[n+]([O-])c3S(=O)(=O)c3ccccc3)Cc3cc4c(cc3[C@H]21)OCO4
- IC50 (HepG2): 3.91 µM
- IC50 (K562 [1]): 1.12 µM
- Activity (K562 [2]): 10.28%
- Activity (K562 [3]): 41.27%
- Activity (K562 [4]): 1.69%
- viability at 2.2 µM (K562 [5]): 45%
- Activity (K562 [6]): 1.16%
- Activity (K562 [7]): 80.71%
- Activity (K562 [8]): 71.34%
- Activity (K562 [9]): Dose-dependent effect
- Activity (K562 [10]): Active
- Activity (K562 [11]): Active
- Activity (K562 [12]): Active
